Consider 13 compounds from ChEMBL document CHEMBL1148356, “Synthesis and biological evaluation of 3-heterocyclyl-7,8,9,10-tetrahydro-(7,10-ethano)-1,2,4-triazolo[3,4-a]phthalazines and analogues as subtype-selective inverse agonists for the GABA(A)alpha5 benzodiazepine binding site” (J Med Chem, 2004).

Data set [1] has as its target T1, GABA-A receptor; alpha-3/beta-3/gamma-2 (Homo sapiens, UniProt P18507+P28472+P34903).
T1 sequence (P18507 whole entry): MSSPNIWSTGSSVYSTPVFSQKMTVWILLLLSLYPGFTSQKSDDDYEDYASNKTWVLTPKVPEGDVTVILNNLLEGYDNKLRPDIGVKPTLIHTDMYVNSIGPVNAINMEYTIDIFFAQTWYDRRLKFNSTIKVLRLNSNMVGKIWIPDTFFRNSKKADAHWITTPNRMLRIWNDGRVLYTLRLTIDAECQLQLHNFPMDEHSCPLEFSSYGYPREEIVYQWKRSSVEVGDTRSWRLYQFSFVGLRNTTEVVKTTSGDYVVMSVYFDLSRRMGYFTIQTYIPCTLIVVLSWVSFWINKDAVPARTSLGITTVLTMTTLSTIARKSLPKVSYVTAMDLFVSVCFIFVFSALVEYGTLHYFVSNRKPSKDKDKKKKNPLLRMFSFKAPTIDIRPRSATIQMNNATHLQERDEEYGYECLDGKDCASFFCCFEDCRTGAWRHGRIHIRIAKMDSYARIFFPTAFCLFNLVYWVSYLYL
T1 sequence (P28472 whole entry): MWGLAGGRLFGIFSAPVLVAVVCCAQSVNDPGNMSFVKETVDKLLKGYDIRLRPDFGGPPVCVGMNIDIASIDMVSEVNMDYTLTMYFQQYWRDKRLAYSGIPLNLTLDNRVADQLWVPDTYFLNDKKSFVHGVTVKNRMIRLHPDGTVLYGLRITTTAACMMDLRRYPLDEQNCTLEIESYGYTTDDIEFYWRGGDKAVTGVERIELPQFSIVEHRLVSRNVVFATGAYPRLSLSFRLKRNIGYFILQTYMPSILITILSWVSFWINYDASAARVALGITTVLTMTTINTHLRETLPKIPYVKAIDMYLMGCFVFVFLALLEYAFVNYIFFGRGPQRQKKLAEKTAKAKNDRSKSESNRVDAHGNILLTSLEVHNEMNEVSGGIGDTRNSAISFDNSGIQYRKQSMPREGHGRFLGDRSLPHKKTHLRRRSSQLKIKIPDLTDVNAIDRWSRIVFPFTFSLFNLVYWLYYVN
T1 sequence (P34903 whole entry): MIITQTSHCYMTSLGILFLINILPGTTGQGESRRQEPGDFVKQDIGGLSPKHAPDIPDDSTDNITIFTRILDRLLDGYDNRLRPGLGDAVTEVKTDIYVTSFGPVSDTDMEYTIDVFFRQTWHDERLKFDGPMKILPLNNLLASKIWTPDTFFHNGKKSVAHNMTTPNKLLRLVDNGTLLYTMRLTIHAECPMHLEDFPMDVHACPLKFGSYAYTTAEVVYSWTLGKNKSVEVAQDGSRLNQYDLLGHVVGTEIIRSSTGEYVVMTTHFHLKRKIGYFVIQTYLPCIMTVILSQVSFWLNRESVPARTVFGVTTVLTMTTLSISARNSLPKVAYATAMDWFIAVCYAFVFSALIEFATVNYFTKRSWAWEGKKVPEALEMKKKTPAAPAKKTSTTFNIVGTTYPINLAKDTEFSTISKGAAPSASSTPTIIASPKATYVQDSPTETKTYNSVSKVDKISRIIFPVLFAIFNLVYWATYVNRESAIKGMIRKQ
As to the kind of experiment: Binding affinity towards human gamma-aminobutyric-acid A receptor alpha-3-beta-3-gamma-2 using [3H]Ro-151788 expressed in L(tk-) cells. It is filed as cell-based.

In data set [2] the target is GABA-A receptor; alpha-2/beta-3/gamma-2 (Homo sapiens) (UniProt P18507+P28472+P47869). As to the kind of experiment: Percent change in electrophysiological response in Xenopus oocytes expressing Alpha2-beta3-gamma2 GABA-A receptor. Type of data set: functional, cell-based. The settings on record: Oocyte. The method, boiled down:
(§1)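 Two-electrode voltage clamp on Xenopus oocytes injected with human GABA-A subunit cDNAs, 24-72 h expression, perfused with modified Barth's medium at pH 7.5, clamped between -40 and -70 mV. The GABA EC20 was titrated against a 3 mM GABA maximum. […] Result is % change of control current, mean ± SE of ≥4 oocytes.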

Data set [3] concerns the target GABA-A receptor; alpha-3/beta-3/gamma-2 (Homo sapiens) (UniProt P18507+P28472+P34903). As to the kind of experiment: Percent change in electrophysiological response in Xenopus oocytes expressing Alpha3-beta3-gamma2 GABA-A receptor. It is filed as functional, cell-based. The following applies: Oocyte. The method, boiled down:
as §1

The target of data set [4] is GABA-A receptor; alpha-1/beta-3/gamma-2 (Homo sapiens) (UniProt P14867+P18507+P28472). As to the kind of experiment: Percent change in electrophysiological response in Xenopus oocytes expressing Alpha1-beta3-gamma2 GABA-A receptor. The settings on record: Oocyte. Type of data set: functional, cell-based. The method, boiled down:
as §1

For data set [5], the target named is T2, GABA-A receptor; alpha-2/beta-3/gamma-2 (Homo sapiens, UniProt P18507+P28472+P47869).
T2 sequence (P18507 whole entry): T1 sequence (P18507 whole entry)
T2 sequence (P28472 whole entry): T1 sequence (P28472 whole entry)
T2 sequence (P47869 whole entry): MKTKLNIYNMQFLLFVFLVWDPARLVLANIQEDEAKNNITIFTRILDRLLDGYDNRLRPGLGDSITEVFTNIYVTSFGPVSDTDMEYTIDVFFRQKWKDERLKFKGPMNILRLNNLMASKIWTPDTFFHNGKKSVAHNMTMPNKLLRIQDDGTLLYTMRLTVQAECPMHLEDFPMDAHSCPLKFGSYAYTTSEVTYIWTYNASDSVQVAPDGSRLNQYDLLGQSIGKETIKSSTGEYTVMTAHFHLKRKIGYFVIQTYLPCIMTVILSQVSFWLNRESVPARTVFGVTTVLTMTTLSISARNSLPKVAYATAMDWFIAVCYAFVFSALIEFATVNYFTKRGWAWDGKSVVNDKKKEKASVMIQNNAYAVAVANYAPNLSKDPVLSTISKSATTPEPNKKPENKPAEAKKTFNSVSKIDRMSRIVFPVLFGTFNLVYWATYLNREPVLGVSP
As to the kind of experiment: Binding affinity towards human gamma-aminobutyric-acid A receptor alpha-2-beta-3-gamma-2 using [3H]Ro-151788 expressed in L(tk-) cells. It is filed as cell-based.

Data set [6] addresses T3, GABA-A receptor; alpha-5/beta-3/gamma-2 (Homo sapiens, UniProt P18507+P28472+P31644).
T3 sequence (P18507 whole entry): T1 sequence (P18507 whole entry)
T3 sequence (P28472 whole entry): T1 sequence (P28472 whole entry)
T3 sequence (P31644 whole entry): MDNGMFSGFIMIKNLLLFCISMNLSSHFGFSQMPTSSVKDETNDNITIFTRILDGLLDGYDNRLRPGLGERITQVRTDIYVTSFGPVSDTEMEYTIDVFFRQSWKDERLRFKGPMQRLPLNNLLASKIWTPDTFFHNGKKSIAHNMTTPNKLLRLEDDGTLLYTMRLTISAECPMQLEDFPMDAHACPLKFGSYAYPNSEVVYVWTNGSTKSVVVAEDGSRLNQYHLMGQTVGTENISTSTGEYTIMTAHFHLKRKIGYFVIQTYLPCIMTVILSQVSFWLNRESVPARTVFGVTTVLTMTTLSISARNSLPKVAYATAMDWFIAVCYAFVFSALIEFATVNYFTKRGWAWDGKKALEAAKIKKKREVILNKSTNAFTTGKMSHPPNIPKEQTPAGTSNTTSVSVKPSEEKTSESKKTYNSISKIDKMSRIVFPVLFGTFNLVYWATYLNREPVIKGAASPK
Briefly: Binding affinity towards human alpha-5-beta-3-gamma-2 GABA-A receptor using [3H]Ro-151788 expressed in L(tk-) cells. Type of data set: cell-based.

Data set [7] concerns the target GABA-A receptor; alpha-5/beta-3/gamma-2 (Homo sapiens) (UniProt P18507+P28472+P31644). Briefly: Percent change in electrophysiological response in Xenopus oocytes expressing Alpha-5-beta-3-gamma-2 GABA-A receptor. The settings on record: Oocyte. It is filed as functional, cell-based. The method, boiled down: as §1
Data set [8] deals with T4, GABA-A receptor; alpha-1/beta-3/gamma-2 (Homo sapiens, UniProt P14867+P18507+P28472).
T4 sequence (P14867 whole entry): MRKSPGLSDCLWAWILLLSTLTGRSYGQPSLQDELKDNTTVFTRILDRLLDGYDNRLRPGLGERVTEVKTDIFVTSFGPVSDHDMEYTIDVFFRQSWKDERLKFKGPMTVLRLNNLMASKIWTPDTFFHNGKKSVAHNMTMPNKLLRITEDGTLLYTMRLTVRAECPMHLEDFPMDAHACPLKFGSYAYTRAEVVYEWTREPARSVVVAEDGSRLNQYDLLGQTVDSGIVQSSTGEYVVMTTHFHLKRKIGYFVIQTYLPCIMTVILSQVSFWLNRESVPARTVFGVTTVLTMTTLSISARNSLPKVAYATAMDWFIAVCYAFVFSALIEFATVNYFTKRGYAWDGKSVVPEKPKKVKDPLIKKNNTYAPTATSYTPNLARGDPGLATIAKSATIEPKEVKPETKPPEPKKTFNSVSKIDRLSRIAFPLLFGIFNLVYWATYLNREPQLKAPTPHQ
T4 sequence (P18507 whole entry): T1 sequence (P18507 whole entry)
T4 sequence (P28472 whole entry): T1 sequence (P28472 whole entry)
As to the kind of experiment: Binding affinity towards human alpha-1-beta-3-gamma-2 GABA-A receptor using [3H]Ro-151788 expressed in L(tk-) cells. Type of data set: cell-based.

Data set [9] is described as follows: Oral bioavailability in rat. The following applies: in vivo. Type of data set: ADME, organism-based. The method, boiled down:
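Male SD rats with jugular cannulas were fasted overnight and dosed either by tail-vein IV bolus or orally (n = 3 per route). Serial jugular blood samples were taken up to 8 h. Plasma was frozen at −20 °C, protein-precipitated with acetonitrile containing internal standard, and quantified by LC-MS/MS.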

In the case of `Cc1cccc(COc2nn3c(-c4cnccn4)nnc3c3c2C2CCC3CC2)n1`, the Ki in data set [1] was found to be 10.6 nM; in [5] it was 28.4 nM; in data set [6], 1.8 nM; in [8], 84 nM. The Efficacy was 8% in data set [2], 19% in data set [3], 12% in data set [4] and -9% in [7].
With `Cc1cccc(COc2nn3c(-c4ccccc4)nnc3c3ccccc23)n1`, the inhibition constant Ki in data set [1] came out at 0.33 nM; in data set [5] it was 1 nM; in [6] it was 1.3 nM; in [8], 1.9 nM. Further, the Efficacy in data set [2] is -3.8%; in [3], -8.3%; in data set [4], 0.7%; in [7] it was 11%.
`Cc1noc(-c2nnc3c4c(c(OCc5ccccc5Br)nn23)C2CCC4CC2)n1`: the Ki in data set [1] came out at 6.2 nM; in data set [5], 16.5 nM; in [6] it was 1 nM; in data set [8], 58.5 nM. The Efficacy in data set [2] was -18%; in [3] it was 12%; in [4], -12%; in data set [7] it was -42%.
For the compound `Cc1cccc(COc2nn3c(-c4ccoc4)nnc3c3c2C2CCC3CC2)n1`, the Efficacy in data set [2] was -5%; in [3], -4%; in [4], 27%; in [7], -24%.
Turning to `Cc1cccc(COc2nn3c(-c4ccccc4)nnc3c3c2C2CCC3CC2)n1`, the Ki in [1] turned out to be 23.7 nM; in [5], 44.5 nM; in [6], 3 nM; in [8], 122 nM. Also, the Efficacy came out at 35% in data set [2], 44% in data set [3], 53% in data set [4] and 14% in [7].
For `Cc1noc(-c2nnc3c4c(c(OCc5ccc(C)c(C)n5)nn23)C2CCC4CC2)n1`, the Ki in data set [1] worked out at 8.6 nM; in data set [5], 9.8 nM; in data set [6], 0.39 nM; in data set [8], 48.6 nM. In addition, the Efficacy is -21% in [3], 1% in [4] and -25% in data set [7].
`Cc1cccc(COc2nn3c(-c4cc(C)on4)nnc3c3c2C2CCC3CC2)n1`: the Efficacy in [2] was 14%; in [3], -1%; in data set [4], 21%; in data set [7], -29%. Further, in data set [9], the bioavailability worked out at 3%.
Turning to `Cc1cccc(COc2nn3c(-c4cc(C)on4)nnc3c3c2C2CCC3C2)n1` (stereo not given), the Ki amounted to 33.5 nM in data set [1], 38.4 nM in data set [5], 8.9 nM in data set [6] and 147 nM in data set [8]. For the same compound, the Efficacy in [3] was 11%; in data set [7] it was -24%.
Consider `Cc1cccc(COc2nn3c(-c4cc(C)on4)nnc3c3ccccc23)n1`, for which the Efficacy is 12% in data set [2], 3% in data set [3], 15% in data set [4] and -15% in [7].
Turning to `Cc1cc(-c2nnc3c4c(c(OCc5ccccn5)nn23)CCCC4)no1`, the Ki in data set [1] amounted to 1.6 nM; in [5] it was 3.5 nM; in data set [8] it was 4.2 nM. The Efficacy is -6% in data set [2], -15% in data set [3], 0.4% in data set [4] and -23% in data set [7].
With `Cc1ccc(-c2nc3ccc(C)cn3c2CC(=O)N(C)C)cc1` [ZOLPIDEM], the Ki in [1] is 609 nM; in data set [5] it was 255 nM; in [6], greater than 10000 nM. Further, the Efficacy in data set [2] came to 187%; in data set [3], 142%; in [4] it was 133%.
Take `Cc1cc(-c2nnc3c4c(c(OCc5ccccn5)nn23)C2CCC4C2)no1` (stereo not given): the Ki came to 17.6 nM in data set [1], 19.7 nM in data set [5], 5.5 nM in data set [6] and 57.7 nM in data set [8]. Also, the results for the Efficacy in data set [3] and in data set [7] were 0.6% and -13%, respectively.
Take `Cc1cccc(COc2nn3c(-c4nc(C)no4)nnc3c3c2C2CCC3CC2)n1`: the results for the Ki in [1], in data set [6] and in [8] were 11 nM, 1.4 nM and 75.7 nM, respectively. Besides, the Efficacy in [2] is -10%; in data set [3], -21%; in [4], -15%; in data set [7], -35%. This compound registered a bioavailability in data set [9] of less than 1%.
